{"source": "paper PMC5125022", "about": "(ACS chemical neuroscience, 2016)", "key": {"[1]": {"system": "Swiss Webster mice", "assay": "Warm water tail immersion", "format": "in vivo, mouse"}, "[2]": {"system": "Swiss Webster mice", "assay": "Colonic bead expulsion assay", "format": "in vivo, mouse"}, "[3]": {"system": "Swiss Webster mice", "assay": "Charcoal gavage intestinal motility assay", "format": "in vivo, mouse"}, "[4]": {"system": "circular muscle of the mouse colon", "format": "cell-based", "details": "for Inhibition of morphine-induced contractions: 1 nM antagonist, distal or proximal colon, data not shown; for Antagonism of morphine effects: Figure 6A; for Contractions induced by compound alone: concentrations up to 30 μM, distal and proximal colon preparations"}, "[5]": {"biological_target": "T1, KOR (Homo sapiens, UniProt P41145)", "details": "ref 9b, cited from earlier work"}, "[6]": {"biological_target": "T2, MOR (Mus musculus, UniProt P42866)", "details": "Emax relative to full agonist DAMGO (100%), ref 9b; cited from earlier work"}, "[7]": {"biological_target": "T1, KOR", "assay": "Competitive radioligand binding, KOR", "details": "ratio of Ki KOR / Ki MOR", "in_short": "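Membranes from CHO cells stably expressing a single opioid receptor were incubated with test compound at various concentrations and either [3H]naloxone (MOR) or [3H]norBNI (KOR) for 1 h at 30 °C. Specific binding was the difference between binding without and with 10 µM naltrexone. IC50 came from linear regression of Hill plots, and Ki from Cheng-Prusoff. Selectivity is the KOR Ki/MOR Ki ratio, from three independent experiments.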"}, "[8]": {"system": "Swiss Webster mice", "assay": "Acetic acid induced writhing assay", "format": "in vivo, mouse"}, "[9]": {"biological_target": "T2, MOR", "assay": "[35S]GTPγS-binding assay in low MOR-expressing CHO cell line", "format": "biochemical", "in_short": "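Low-MOR-expressing CHO cell material was incubated for 90 min at 30 °C with varying test compound or 3 µM DAMGO (full-agonist reference). Nonspecific binding used 10 µM unlabeled GTPγS. Reactions were stopped by GF/B vacuum filtration, and bound radioactivity was read by scintillation counting. Triplicates gave 3 independent determinations. EC50 and Emax came from nonlinear one-site fits.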"}, "[10]": {"biological_target": "T1, KOR", "assay": "[35S]GTPγS-binding assay in KOR-expressing CHO cell line", "format": "biochemical", "in_short": "(§1)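 CHO-cell membranes expressing DOR or KOR (10 µg protein) were incubated for 90 min at 30 °C in assay buffer. The mix held 10 µM GDP, 0.1 nM [35S]GTPγS, and varying test compound or a 3 µM full-agonist reference (SNC80 for DOR, U50,488H for KOR). Nonspecific binding used 10 µM unlabeled GTPγS. Reactions were stopped by rapid vacuum filtration through glass-fibre filters, and bound radioactivity was read by liquid scintillation. Assays ran in triplicate, with 3 independent determinations. EC50 and Emax came from nonlinear one-site fits.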"}, "[11]": {"system": "Longitudinal Muscle Myenteric Plexus (LMMP) preparations from the guinea pig ileum", "assay": "Electrical field stimulated contractions in LMMP preparations", "format": "cell-based", "details": "Figure 8A"}, "[12]": {"biological_target": "DOR (Homo sapiens, UniProt P41143)", "assay": "[35S]GTPγS-binding assay in DOR-expressing CHO cell line", "format": "biochemical", "in_short": "as §1"}, "[13]": {"details": "10 nM antagonist, proximal colon, Figure 6C"}, "[14]": {"details": "100 nM antagonist, distal colon, Figure 6B"}, "[15]": {"details": "Emax relative to full agonist U50,488H (100%)"}}, "note": "Several values for one entry are separate records, joined by “and”; a condition that tells them apart may be missing. Identical values can stand only once. Like-named read-outs stand apart in the source and are kept apart here.", "data": [{"molecule": "CN1CC[C@]23c4c5ccc(O)c4O[C@H]2[C@@H](O)C=C[C@H]3[C@H]1C5", "note": "[morphine, Morphine, reference compound]", "values": [{"measurement": "Antinociception", "setting": "[1]; mouse, in vivo", "value": "dose dependently induced antinociception"}, {"measurement": "Bead expulsion time", "setting": "[2]; mouse, in vivo", "value": 75, "unit": "min"}, {"measurement": "Decrease of intestinal motility", "setting": "[3]; mouse, in vivo", "value": 3, "unit": "fold"}]}, {"molecule": "O=C(N[C@@H]1CC[C@@]2(O)[C@H]3Cc4ccc(O)c5c4[C@@]2(CCN3CC2CC2)[C@H]1O5)c1ccncc1", "note": "[NAP, 17-Cyclopropylmethyl-3,14beta-dihydroxy-4,5alpha-epoxy-6beta-(4'-pyridylcarboxamido)morphinan, reference compound]", "values": [{"measurement": "Inhibition of morphine-induced contractions", "setting": "[4]", "value": "neither NAP nor BNAP showed significant inhibition"}, {"measurement": "Antagonism of morphine effects", "setting": "[4]; 10 nM antagonist, distal colon", "value": "neither NAP nor BNAP showed significant antagonism"}, {"measurement": "Morphine pD2 in the presence of antagonist", "setting": "[4]; [13]", "value": 5.9}, {"measurement": "Morphine pD2 in the presence of antagonist", "setting": "[4]; [14]", "value": 5.3}, {"measurement": "Contractions induced by compound alone", "setting": "[4]", "value": "Neither BNAP nor NAP alone at concentrations up to 30 μM induced contractions"}, {"measurement": "% max of agonist", "setting": "[5]; [15]", "value": "45.5 ± 4.4", "unit": "%"}, {"measurement": "EC50", "setting": "[5]; [35S]GTPγS binding", "value": "28.8 ± 14.4", "unit": "nM"}, {"measurement": "% max of agonist", "setting": "[6]", "value": "22.72 ± 0.84% and 22.7 ± 0.8%"}]}, {"molecule": "1-Benzyl-17-Cyclopropylmethyl-3,14β-dihydroxy-4,5α-epoxy-6β-[(4'-pyridyl)acetamido]morphinan [BNAP]", "values": [{"measurement": "Selectivity (κ/μ)", "setting": "[7]", "value": "4.6 (κ/μ)"}, {"measurement": "Activity in hypernociceptive model of visceral pain", "setting": "[8]; mice with 5-day 75 mg morphine pellet, Figure 9B", "value": "active at three fold lower concentration"}, {"measurement": "Number of writhes", "setting": "[8]; s.c., naive mice, Figure 9A", "value": "dose dependently reduced the number of writhes"}, {"measurement": "Antinociceptive effect of compound alone", "setting": "[1]; 1.0 μg/5 μL ICV, compared to morphine alone, mice, Figure 4", "value": "did not produce significant antinociception"}, {"measurement": "Antagonism of morphine antinociception", "setting": "[1]; 10 mg/kg s.c., any morphine dose tested, mice, Figure 3", "value": "did not significantly antagonize morphine antinociception"}, {"measurement": "Antinociceptive effect of compound alone", "setting": "[1]; 10 mg/kg s.c., mice, Figure 3", "value": "did not produce significant antinociceptive effects"}, {"measurement": "Reversal of morphine antinociception", "setting": "[1]; ICV, increasing concentrations, mice, Figure 4", "value": "dose dependent reversal of morphine antinociception"}, {"measurement": "Dose giving complete reversal of morphine antinociception", "setting": "[1]; ICV, mice, Figure 4", "value": 0.3, "unit": "μg/5 μL"}, {"measurement": "Inhibition of morphine-induced contractions", "setting": "[4]", "value": "neither NAP nor BNAP showed significant inhibition"}, {"measurement": "Antagonism of morphine effects", "setting": "[4]; 10 nM antagonist, distal colon", "value": "neither NAP nor BNAP showed significant antagonism"}, {"measurement": "Morphine pD2 in the presence of antagonist", "setting": "[4]; [13]", "value": 5.9}, {"measurement": "Morphine pD2 in the presence of antagonist", "setting": "[4]; [14]", "value": 5.2}, {"measurement": "Change of morphine pD2 on raising the antagonist concentration", "setting": "[4]; 100 nM versus 10 nM antagonist, proximal colon", "value": "no further reduction of the morphine pD2"}, {"measurement": "Contractions induced by compound alone", "setting": "[4]", "value": "Neither BNAP nor NAP alone at concentrations up to 30 μM induced contractions"}, {"measurement": "% max of agonist", "setting": "[9]; Emax relative to full agonist DAMGO (100%)", "value": "14.6% and 14.6 ± 0.9%"}, {"measurement": "EC50", "setting": "[9]; [35S]GTPγS binding", "value": "4.84 nM and 4.8 nM"}, {"measurement": "% max of agonist", "setting": "[10]; [15]", "value": "45.9 ± 1.7", "unit": "%"}, {"measurement": "EC50", "setting": "[10]; [35S]GTPγS binding", "value": "2.9 ± 1.1", "unit": "nM"}, {"measurement": "pIC50 for inhibition of EFS contractions", "setting": "[11]", "value": "7.86 ± 0.07"}, {"measurement": "Bead expulsion time", "setting": "[2]; BNAP alone 10 mg/kg, mice (naive 17 min)", "value": 43, "unit": "min"}, {"measurement": "Antagonism of morphine's effect on bead expulsion", "setting": "[2]; given with morphine or 5 or 15 min before morphine", "value": "no significant antagonism of morphine's effects was observed"}, {"measurement": "% max of agonist", "setting": "[12]; Emax relative to full agonist SNC80 (100%)", "value": "9.2 ± 2.2", "unit": "%"}, {"measurement": "EC50", "setting": "[12]; [35S]GTPγS binding", "value": "108 ± 69", "unit": "nM"}, {"measurement": "Decrease of intestinal motility", "setting": "[3]; charcoal gavage, mice, Figure 7B", "value": 1.5, "unit": "fold"}, {"measurement": "Reversal of morphine induced inhibition of intestinal motility", "setting": "[3]; mice", "value": "unable to reverse morphine induced inhibition of intestinal motility"}]}, {"molecule": "DAMGO [reference compound]", "values": [{"measurement": "pIC50 for inhibition of EFS contractions", "setting": "[11]", "value": "7.67 ± 0.03"}]}]}
